Compound activity from PubChem.
This excerpt belongs to a sample that is enriched for hits.
T cruzi repl: inhibitors of intracellular T. cruzi growth, primary screen, luminescence, NIH3T3 host cells | T. cruzi beta-gal in NIH3T3, 90 h | inhibition, % (concentration not given with the values) | 1.4% of 300,000 active;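 active = mean inhibition across valid replicates above about 55%, limit read from the data; inconclusive = mean below that limit but half or more replicates reach it; inactive = mean below it, under half of replicates reach it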;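 note: signal also drops with host cell toxicity which is not excluded here; 0% = plate median of DMSO wells and 100% = zero luminescence signal; higher percent means less beta-gal luminescence so fewer parasites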
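Assay system: NIH/3T3 host cells with β-galactosidase reporter T. cruzi; input: 5,000 host fibroblasts per well; compound: single 50 nL compound addition per well in DMSO; timing: ≥90 h infection period, 3 h prior cell attachment; measured by: GalScreen β-gal luminescence, detergent lysis, 60 min; evaluation: percent inhibition of parasite-derived β-gal signal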
Calb FLC: C. albicans growth inhibition with fluconazole, primary screen, CaCi-2 strain, Alamar Blue fluorescence | C. albicans CaCi-2 + fluconazole, 48 h | growth inhibition, % (concentration not given with the values) | 0.57% of 300,000 active | AID 1979, 2009;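 active = growth inhibition above about 58% in most replicates, limit read from the data, passing the limit was not always enough; inconclusive = exactly half the replicates above a set limit; inactive = most replicates below a set limit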;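 note: all wells also contain fluconazole at 8 µg/ml as a sub-toxic cotreatment; 0% = median of DMSO wells and 100% = median of geldanamycin control wells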
Lmaj promast: Leishmania major promastigote growth inhibition, primary screen; Leishmania major promastigotes, resazurin fluorescence viability; inhibition, % at 10 µM; 9% of 200,000 active; AID 1063, 2008; in the data active = inhibition above about 50%;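 note: promastigotes grown with compound for 44 hours at 28 °C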
NALP1 inh: NALP1 inflammasome inhibitors in reconstituted yeast, colorimetric, S. cerevisiae, triplicate retest. S. cerevisiae NALP1/ASC/caspase-1 growth, X-gal OD620, 72 h. inhibition, % at 10 µM. 0.61% of 280,000 active. AID 2071, 2009; in the data active = inhibition mostly above about 24%, no sharp cut-off; inactive = mostly below about 32%
NALP3 yeast inh: NALP3 inflammasome inhibitors in reconstituted yeast, primary screen, luminescence, uHTS; 0.39% of 330,000 active; inhibition, % at 10 µM; Yeast reconstituted NLRP3/ASC/caspase-1, beta-gal luminescence, 24 h; AID 2825, 2010;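 active = inhibition of 50% or more; inactive = inhibition below 50%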;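 note: plate controls were induced DMSO wells for no effect and uninduced yeast grown without galactose for full effect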
PolyA inhibitor: polyadenylation inhibitors in yeast reporter cells, primary screen, luminescence, S. cerevisiae; 0.02% of 300,000 active; S. cerevisiae SKY197-pL101 polyadenylation reporter, beta-gal luminescence; efflux-impaired pdr1/pdr3 knockout yeast; score 100 = 6 SD above DMSO; activity score, % at 12 µM;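 active = lowest replicate activity score at least 50, where 100 means six control SD above control mean; inconclusive = lowest score under 50 but half or more replicates reach 50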;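 note: yeast exposed to compound for 9 h at 30 °C; higher score means more reporter readthrough which indicates perturbed polyadenylation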
The depositor's hits bear a star; ? = inconclusive; / = not tested or not shown.

SMILES	T cruzi repl	Calb FLC	Lmaj promast	NALP1 inh	NALP3 yeast inh	PolyA inhibitor
C=CCN(CC=C)C(=S)Nc1ccc(OC)c(OC)c1	-8	-9	-5	-1	0	4
COc1ccc(Cn2nnnc2C(C(C)C)N(Cc2ccco2)Cc2cccs2)cc1 (configuration not stated)	46	-3	77*	-6	7	-4
O=C(Nc1ccc(N2CCCC2)c(Cl)c1)c1ccc(Br)o1	55*	-9	8	33	24	-18
O=C(Nc1ccc2c(c1)OCCO2)c1ccccc1F	-16	-13	-9	4	17	16
CSc1ccc(CN2CCCC(CO)(Cc3ccccc3)C2)cc1 (configuration not stated)	46	-2	64*	1	24	4
COc1ccccc1CNS(=O)(=O)c1ccc(-c2cnc(C3CC3)o2)cc1	-12	18	/	6	12	-15
Cc1cc(C(=O)COC(=O)c2ccc(N)c([N+](=O)[O-])c2)c(C)n1-c1ccc2c(c1)OCO2	28	-10	71*	23	15	-26
COc1cccc(CNC(=O)c2cccc(Br)c2)c1	-24	-22	54*	29	25	11
COc1ccc2c(Cl)c(C(=O)N/N=C/c3c(C)[nH]c4ccccc34)sc2c1	35	-14	100*	0	6	-22
COC(=O)c1c(NC(=O)CN2CCC3(O)CCCCC3C2c2ccc(OC)cc2OC)sc(C)c1C (configuration not stated)	12	10	62*	-19	11	-4
CC(NC(=O)CCCCCN1C(=O)c2ccccc2C1=O)c1ccc2c(c1)CCCC2 (configuration not stated)	16	14	34	29	19	-10
Cc1csc(SC(C)C(=O)Nc2ccc(Cl)cn2)n1 (configuration not stated)	1	-6	-4	-8	24	-8
CCN(C[C@H]1N[C@@](Cc2ccccc2)(C(=O)OC)[C@H]2C(=O)N(C)C(=O)[C@@H]12)S(=O)(=O)c1ccc(-c2ccccc2)cc1	/	/	/	/	8	/
O=C(O)CCSc1nnc(SCC(=O)NCC(F)(F)F)s1	-1	14	63*	41	0	4
CCC(C)C(=O)Nc1ccc(S(=O)(=O)Nc2nccs2)cc1 (configuration not stated)	0	-1	/	-10	8	-13
CC(=O)Nc1ccc(S(=O)(=O)N2CCSC2c2ccccc2)cc1 (configuration not stated)	3	-7	14	7	-2	-4
CCc1ccc(C2CC(=O)N(c3cccc(F)c3)C3=C2C(=O)OC3)cc1 (configuration not stated)	-11	-3	-7	1	1	1
O=C(Cc1c(Cl)cccc1Cl)OCC(=O)N1CCOCC1	/	/	/	/	6	/
COc1ccc(C(C(=O)NC(C)(C)C)N(Cc2ccccc2)C(=O)CCC(=O)Nc2cc(C)on2)cc1 (configuration not stated)	3	13	95*	9	8	27
CCOC(=O)CSc1ccc2nnc(CCNS(=O)(=O)c3ccc(C)cc3)n2n1	-2	-2	0	12	12	-4
COc1cc(/C=N/NC(=S)Nc2cccc(C(=O)O)c2)cc(OC)c1OC	-5	1	-5	7	14	-6
CCCn1c(NCc2ccc3c(c2)OCO3)nc2ccccc21	11	0	82*	8	11	13
CCC(CO)[n+]1c(C)cc(/C=C2\Sc3ccccc3N2Cc2ccccc2)cc1C (configuration not stated)	/	/	100*	28	/	/
O=C(Nc1ccc2c(c1)OCO2)C1CC(c2ccccc2Cl)=NO1 (configuration not stated)	0	-13	-5	-1	15	-5
O=C(COC(=O)c1ccccc1OCC(=O)Nc1ccc(Br)cc1)Nc1ccccc1	-13	-9	65*	29	5	6
SMILES	T cruzi repl	Calb FLC	Lmaj promast	NALP1 inh	NALP3 yeast inh	PolyA inhibitor
Cc1c(NC(=O)COC(=O)c2ccccc2Cl)c(=O)n(-c2ccccc2)n1C	-5	6	-6	-1	7	-9
CN1CCN(C2=C(Cl)C(=O)N(C3CCCCC3)C2=O)CC1	34	4	95*	9	26	-6
CCCN(CC(=O)Nc1ccccc1OC)C(=O)Cc1ccc2c(c1)CCC2	/	/	/	/	3	/
O=C(c1ccccc1)c1ccc(NCCCn2ccnc2)c([N+](=O)[O-])c1	56*	31	/	4	19	14
COC(=O)c1ccc(NC(=O)Cc2ccc(F)cc2)cc1	-29	15	68*	-1	30	17
NC(=O)c1ccc(NC(=O)COC(=O)/C=C/c2ccc3c(c2)OCO3)cc1	0	4	/	23	1	-4
O=C(COC(=O)/C=C/c1ccccc1[N+](=O)[O-])Nc1ccc2[nH]c(=O)[nH]c2c1	/	/	/	/	3	/
O=C(CCN1C(=O)C2CC=C(Cl)CC2C1=O)NC1CCCCC1 (configuration not stated)	-7	-6	-3	42*	2	-8
COc1ccc(-n2nc([N+](=O)[O-])c(=NCc3cccnc3)n2O)cc1	29	25	82*	-27	21	7
O=C(c1cccc(S(=O)(=O)N2CCOCC2)c1)N1CCN(Cc2ccc3c(c2)OCO3)CC1	-3	-6	2	-13	12	-7
Cc1ccc(N2CC(C(=O)Nc3nnc(SCC(=O)Nc4cc(C)on4)s3)CC2=O)cc1 (configuration not stated)	-3	22	60*	22	-12	4
Cc1ccc(C(=O)OCC(=O)NC2CCCCCC2)c(C)c1	/	/	/	/	41	/
Cc1c(NC(=O)COC(=O)c2ncc(Cl)c(Cl)c2Cl)c(=O)n(-c2ccccc2)n1C	-16	-5	/	/	24	-7
O=C(CSc1nnc2ccccn12)Nc1nsc(-c2ccccc2)n1	-2	-5	-1	36	17	29
COc1ccc(C2=C3C(=O)OCC3Cc3ncn(Cc4ccccc4)c32)cc1 (configuration not stated)	/	/	/	/	3	/
CC(=O)NNC(=S)NC(=O)C(c1ccccc1)c1ccccc1	-30	99*	-1	6	28	-1
COc1ccc(C2C(C#N)=C(N)Oc3n[nH]c(C)c32)cc1CSc1ccccn1 (configuration not stated)	-5	-5	98*	-7	12	5
O=C(NC1CCCCC1)C(Cc1ccccc1)NS(=O)(=O)c1cccs1 (configuration not stated)	8	-15	1	-7	7	4
CC1(C)Cc2c(C#N)c(SCCOc3ccccc3)nc(N3CCOCC3)c2CO1	69*	13	2	11	20	11
O=C(Nc1ccc(C2=NCCN2)cc1)c1ccc(C(=O)Nc2ccc(C3=NCCN3)cc2)c(Cl)c1	14	90*	/	33	27	-48
O=C(CCSc1nc2ccccc2o1)Nc1ccccc1	-13	30	/	12	46	-11
CCC1CCCCN1c1nc(-c2ccncc2)nc2ccccc12 (configuration not stated)	63*	20	95*	0	1	-26
